Assay results published in ChEMBL document CHEMBL4311952, “Discovery and Development of a Series of Pyrazolo[3,4-d]pyridazinone Compounds as the Novel Covalent Fibroblast Growth Factor Receptor Inhibitors by the Rational Drug Design” (J Med Chem, 2019).
In brackets after ≈: the same amount, converted by molar mass.

Experiments:
[1] = Kinetic solubility of the compound in pH 7.4 PBS by nephelometric method; type: physicochemical; details: read-out: Kinetic_solubility
[2] = Half life in mouse liver microsomes at 0.1 uM in presence of NADPH by LC-MS/MS analysis; type: ADME, Microsome; details: for half-life at 0.1 µM: liver microsomes
Outline: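 Mouse liver microsomes at 0.33 mg/mL protein with 5 mM MgCl2, 0.1 μM compound, 1 mM NADPH, 0.1 M Tris/HCl pH 7.4, final DMSO 0.01%. Pre-warmed 10 min at 37 °C, started with NADPH. Sampled at 0, 7, 17, 30 and 60 min, quenched with methanol, analysed by LC-MS/MS in duplicate. T1/2 = -0.693/k from first-order consumption.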

[3] = Stability in rat blood at 5 uM measured after 5 hrs by LC-MS/MS analysis; type: ADME, tissue-based
Outline: (§1)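 Compound at 5 μM in fresh rat blood at 37 °C; samples at 0, 0.5, 1.0, 2.0 and 5.0 h, stopped by methanol protein precipitation; percentage of residual parent measured by LC-MS/MS.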

[4] = Tmax in Sprague-Dawley rat at 10 mg/kg, iv by LC-MS/MS analysis; type: ADME, organism-based; details: in vivo
Outline: (§2)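 SD rats dosed in 5% DMSO + 5% Tween-80 in 90% saline, IV 10 mg/kg, PO 20 mg/kg or IP 20 mg/kg; blood collected and centrifuged to plasma, which was deproteinized with methanol containing internal standard, diluted and re-centrifuged; concentrations by LC/MS/MS.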

[5] = Cmax in Sprague-Dawley rat at 10 mg/kg, iv by LC-MS/MS analysis; type: ADME, organism-based; parameters: dose 10 mg/kg, route intravenous; details: in vivo
Outline: (§3)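 SD rats dosed IV 10 mg/kg, PO 20 mg/kg or IP 20 mg/kg in 5% DMSO + 5% Tween-80 in 90% saline. Blood collected after dosing and spun to plasma. Plasma deproteinized with methanol containing internal standard, centrifuged, diluted with methanol and spun again. Compound in supernatant quantified by LC/MS/MS.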

[6] = AUC (0 to t) in Sprague-Dawley rat at 10 mg/kg, iv by LC-MS/MS analysis; type: ADME, organism-based; details: in vivo; outline: as §3
[7] = AUC (0 to infinity) in Sprague-Dawley rat at 10 mg/kg, iv by LC-MS/MS analysis; type: ADME, organism-based; parameters: dose 10 mg/kg, time infinity, route intravenous; details: in vivo; outline: as §3
[8] = MRT in Sprague-Dawley rat at 10 mg/kg, iv by LC-MS/MS analysis; type: ADME, organism-based; details: in vivo; outline: as §2
[9] = Half life in Sprague-Dawley rat at 10 mg/kg, iv by LC-MS/MS analysis; type: ADME, organism-based; details: in vivo; outline: as §3
[10] = Clearance in Sprague-Dawley rat at 10 mg/kg, iv by LC-MS/MS analysis; type: ADME, organism-based; details: in vivo; outline: as §3
[11] = Tmax in Sprague-Dawley rat at 20 mg/kg, po by LC-MS/MS analysis; type: ADME, organism-based; details: in vivo; outline: as §2
[12] = Cmax in Sprague-Dawley rat at 20 mg/kg, po by LC-MS/MS analysis; type: ADME, organism-based; parameters: dose 20 mg/kg, route oral; details: in vivo; outline: as §3
[13] = AUC (0 to t) in Sprague-Dawley rat at 20 mg/kg, po by LC-MS/MS analysis; type: ADME, organism-based; details: in vivo; outline: as §3
[14] = AUC (0 to infinity) in Sprague-Dawley rat at 20 mg/kg, po by LC-MS/MS analysis; type: ADME, organism-based; parameters: dose 20 mg/kg, route oral, time infinity; details: in vivo; outline: as §3
[15] = MRT in Sprague-Dawley rat at 20 mg/kg, po by LC-MS/MS analysis; type: ADME, organism-based; details: in vivo; outline: as §2
[16] = Half life in Sprague-Dawley rat at 20 mg/kg, po by LC-MS/MS analysis; type: ADME, organism-based; details: in vivo; outline: as §3
[17] = Oral bioavailability in Sprague-Dawley rat at 20 mg/kg by LC-MS/MS analysis; type: ADME, organism-based; details: in vivo; outline: as §2
[18] = Stability in rat blood assessed as parent compound remaining at 5 uM measured after 5 hrs by LC-MS/MS analysis; type: ADME, tissue-based; details: read-out: Stability; outline: as §1
[19] = Volume of distribution at steady state in Sprague-Dawley rat at 10 mg/kg, iv by LC-MS/MS analysis; type: ADME, organism-based; details: in vivo; outline: as §2
[20] = Tmax in Sprague-Dawley rat at 20 mg/kg, ip by LC-MS/MS analysis; type: ADME, organism-based; details: in vivo; outline: as §2
[21] = Cmax in Sprague-Dawley rat at 20 mg/kg, ip by LC-MS/MS analysis; type: ADME, organism-based; parameters: dose 20 mg/kg, route intraperitoneal; details: in vivo; outline: as §3
[22] = AUC (0 to t) in Sprague-Dawley rat at 20 mg/kg, ip by LC-MS/MS analysis; type: ADME, organism-based; details: in vivo; outline: as §3
[23] = AUC (0 to infinity) in Sprague-Dawley rat at 20 mg/kg, ip by LC-MS/MS analysis; type: ADME, organism-based; parameters: dose 20 mg/kg, time infinity, route intraperitoneal; details: in vivo; outline: as §3
[24] = MRT in Sprague-Dawley rat at 20 mg/kg, ip by LC-MS/MS analysis; type: ADME, organism-based; details: in vivo; outline: as §2
[25] = Half life in Sprague-Dawley rat at 20 mg/kg, ip by LC-MS/MS analysis; type: ADME, organism-based; details: in vivo; outline: as §3
[26] = Drug metabolism in mouse liver microsomes at 3 uM measured after 180 mins by UPLC-UV/Q-TOF MS analysis; type: ADME, Microsome; details: 3 h
[27] = Drug metabolism in human liver microsomes assessed as oxidation at 3 uM measured after 180 mins by UPLC-UV/Q-TOF MS analysis; type: ADME, Microsome; details: 3 h
[28] = Drug metabolism in monkey liver microsomes assessed as oxidation at 3 uM measured after 180 mins by UPLC-UV/Q-TOF MS analysis; type: ADME, Macaca mulatta, Microsome; details: rhesus monkey, 3 h
[29] = Drug metabolism in dog liver microsomes assessed as oxidation at 3 uM measured after 180 mins by UPLC-UV/Q-TOF MS analysis; type: ADME, Canis lupus familiaris, Microsome; details: 3 h
[30] = Drug metabolism in rat liver microsomes assessed as oxidation at 3 uM measured after 180 mins by UPLC-UV/Q-TOF MS analysis; type: ADME, Microsome; details: 3 h
[31] = Drug metabolism in mouse liver microsomes assessed as oxidation at 3 uM measured after 180 mins by UPLC-UV/Q-TOF MS analysis; type: ADME, Microsome; details: 3 h
[32] = Drug metabolism in human liver microsomes assessed as amino demethylation at 3 uM measured after 180 mins by UPLC-UV/Q-TOF MS analysis; type: ADME, Microsome; details: 3 h
[33] = Drug metabolism in monkey liver microsomes assessed as amino demethylation at 3 uM measured after 180 mins by UPLC-UV/Q-TOF MS analysis; type: ADME, Macaca mulatta, Microsome; details: rhesus monkey, 3 h
[34] = Drug metabolism in dog liver microsomes assessed as amino demethylation at 3 uM measured after 180 mins by UPLC-UV/Q-TOF MS analysis; type: ADME, Canis lupus familiaris, Microsome; details: 3 h
[35] = Drug metabolism in rat liver microsomes assessed as amino demethylation at 3 uM measured after 180 mins by UPLC-UV/Q-TOF MS analysis; type: ADME, Microsome; details: 3 h
Outline: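 Human, mouse, rat, dog or monkey liver fractions (1.0×10^6 cells/mL) in William's medium E (pH 7.4) with 3.0 μM substrate, 37 °C for 180 min. Stopped with equal volume ice-cold acetonitrile. Duplicates pooled per species, spun, dried under nitrogen, reconstituted in acetonitrile/water 10:90. Metabolites profiled by UPLC-UV/Q-TOF MS.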

[36] = Drug metabolism in mouse liver microsomes assessed as amino demethylation at 3 uM measured after 180 mins by UPLC-UV/Q-TOF MS analysis; type: ADME, Microsome; details: 3 h

Cc1ccc2oc(-c3c4c(N)n[nH]c(=O)c4nn3-c3ccc(NC(=O)/C=C/CN(C)C)cc3)c(C)c2c1
solubility kinetic [1]: 50 µM (≈ 24.9 µg/mL)
half-life at 0.1 µM [2]: 1.05 h
Stability [3]: Stable

CC(=O)c1cc(Br)ccc1O
solubility kinetic [1]: 50 µM (≈ 10.8 µg/mL)

Cc1ccc2oc(-c3c4c(N)n[nH]c(=O)c4nn3-c3ccc(NC(=O)/C=C/CN4CCOCC4)cc3)c(C)c2c1
solubility kinetic [1]: 50 µM (≈ 27 µg/mL)

C=CC(=O)Nc1ccc(-n2nc3c(=O)[nH]nc(N)c3c2-c2oc3ccc(Cl)cc3c2C)cc1
solubility kinetic [1]: 20 µM (≈ 9.22 µg/mL)
half-life at 0.1 µM [2]: 0.483 h

C=CC(=O)Nc1ccc(-n2nc3c(=O)[nH]nc(N)c3c2-c2oc3ccc(C)cc3c2C)cc1
solubility kinetic [1]: 20 µM (≈ 8.81 µg/mL)
half-life at 0.1 µM [2]: 0.517 h
Tmax [4]: 4.98 min
Cmax [5]: 1880 ng/mL
AUC(0-t) [6]: 1090 ng·h/mL
AUC(0-inf) [7]: 1270 ng·h/mL
MRT ([8]; Sprague-Dawley, read-out: MRT): 5.04 h
half-life [9]: 6.25 h
clearance ([10]; Sprague-Dawley): 143 mL/min/kg
Tmax [11]: 0.861 h
Cmax [12]: 12.9 ng/mL
AUC(0-t) [13]: 6.4 ng·h/mL
AUC(0-inf) [14]: 6.4 ng·h/mL
MRT [15]: 2.17 h
half-life [16]: 1.77 h
bioavailability [17]: 0.29%

Cc1c(-c2c3c(N)n[nH]c(=O)c3nn2-c2ccc(NC(=O)/C=C/CN(C)C)cc2)oc2ccc(Br)cc12
solubility kinetic [1]: 50 µM (≈ 28.1 µg/mL)

CC(=O)c1ccccc1O
solubility kinetic [1]: 50 µM (≈ 6.81 µg/mL)

Cc1c(-c2c3c(N)n[nH]c(=O)c3nn2-c2ccc(NC(=O)/C=C/CN(C)C)cc2)oc2ccc(Cl)cc12
solubility kinetic [1]: 200 µM (≈ 104 µg/mL)
t1/2 ([2]; microsomes, 0.1 µM): 1.72 h
remaining at 5 h, 5 µM [18]: 20%
AUC(0-t) [6]: 4310 ng·h/mL
AUC(0-inf) [7]: 4410 ng·h/mL
MRT [8]: 1.64 h
half-life [9]: 8.55 h
CL [10]: 37.8 mL/min/kg
Vdss [19]: 28 L/kg
Tmax [11]: 0.5 h
Cmax [12]: 7.3 ng/mL
AUC(0-t) [13]: 32.6 ng·h/mL
AUC(0-inf) [14]: 51.5 ng·h/mL
MRT [15]: 7.33 h
half-life [16]: 21.6 h
bioavailability [17]: 0%
Tmax [20]: 0.5 h
Cmax [21]: 5040 ng/mL
AUC(0-t) [22]: 16800 ng·h/mL
AUC(0-inf) [23]: 17000 ng·h/mL
MRT [24]: 3.3 h
half-life [25]: 4.63 h
Drug metabolism [26]: 20%
Drug metabolism [27]: Metabolite_Detected
Drug metabolism [28]: Metabolite_Detected
Drug metabolism [29]: Metabolite_Detected
Drug metabolism [30]: Metabolite_Detected
Drug metabolism [31]: Metabolite_Detected
Drug metabolism [32]: Metabolite_Detected
Drug metabolism [33]: Metabolite_Detected
Drug metabolism [34]: Metabolite_Detected
Drug metabolism [35]: Metabolite_Detected
Drug metabolism [36]: Metabolite_Detected
